Htt clearance – clearance of mutant huntingtin inclusions, primary screen, imaging, HeLa Exon1htt(103Q)mCFP, confocal imaging; aggregate imaging; zero = plate's median compound well; inhibition, % at 1.5 µM; 0.42% of 47,000 active;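 active means inhibition of aggregate fluorescence above about 70%, also judged a hit by eye on the cell image, limit read from the data, passing the limit was not always enough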;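 further: cells exposed to compound for three days before fixation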
M1 agonist – M1 muscarinic receptor agonists, primary screen, CHO-M1 cells, Fluo-4 calcium, agonist mode | Fluo-4 calcium fluorescence; stronger effect = higher value | B-score at 10 µM | 3% of 64,000 active | AID 626, 2007;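 active means fluorescence rise, raw or as B-score row- and column-corrected plate score, outside the 99.7% band of its plate's samples, either direction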
M1 antag – antagonists of rat M1 muscarinic receptor; CHO-M1 cells, Fluo-4 calcium, ACh EC80 antagonist mode; stronger effect = lower value; 3.4% of 64,000 active; B-score at 10 µM; Muscarinic acetylcholine receptor M1 (Rattus norvegicus), P08482;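 active means calcium fluorescence response, raw or row-and-column corrected B-score, differing from the plate sample mean either way at a set confidence level, mostly lower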
D1 mod – D1 CRE-luciferase signal change, two-sided – cell-based, HEK293 D1, dopamine EC30, D1 allosteric modulator project, primary screen; D(1A) dopamine receptor (Homo sapiens), P21728; dopamine EC30 potentiation; actives deviate in either direction; B-score at 10 µM; 5.9% of 58,000 active;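 active means luminescence count or its row- and column-corrected plate score outside the 99.7% band of the plate's sample wells, on either side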
Target sequence (P21728 whole entry, looked up): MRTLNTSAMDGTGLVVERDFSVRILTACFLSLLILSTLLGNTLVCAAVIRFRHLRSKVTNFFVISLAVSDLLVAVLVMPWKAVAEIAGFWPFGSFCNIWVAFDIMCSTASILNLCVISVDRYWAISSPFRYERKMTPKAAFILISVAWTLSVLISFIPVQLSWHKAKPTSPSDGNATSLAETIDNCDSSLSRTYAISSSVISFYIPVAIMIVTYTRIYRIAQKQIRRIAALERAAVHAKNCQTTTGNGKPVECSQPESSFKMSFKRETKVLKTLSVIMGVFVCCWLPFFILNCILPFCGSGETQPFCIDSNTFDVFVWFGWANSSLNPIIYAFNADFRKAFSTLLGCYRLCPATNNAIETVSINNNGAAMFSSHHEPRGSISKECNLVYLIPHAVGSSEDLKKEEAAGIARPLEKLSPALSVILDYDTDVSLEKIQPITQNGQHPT
RORa activator – activators of orphan receptor RORA, primary screen, cell-based, luminescence; AID 560, 2006; activation, % at 10 µM; CHO-K1 Gal4-RORA LBD luciferase reporter; percent increase over mock-subtracted basal signal; 1.5% of 65,000 active; Nuclear receptor ROR-alpha (Homo sapiens), P35398;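 active means activation above the mean of all tested compounds plus 3 SD, cut at about 49% in these data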;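 further: 0% = DMSO-treated RORA cells and 100% = added signal equal to DMSO minus mock-transfected cells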
SF1 activator – activators of human SF-1, primary screen, cell-based, CHO-K1, Gal4-SF-1 LBD, luciferase luminescence | Steroidogenic factor 1 (Homo sapiens), Q13285 | activation, % at 10 µM | AID 522, 2006 | CHO-K1 Gal4-SF-1 LBD luciferase reporter; % increase over DMSO SF-1-specific signal | 1.9% of 65,000 active;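 active means activation above the mean activation of all tested compounds plus 3 SD, cut at about 50% in these data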
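Assay system: CHO-K1 cells co-transfected with Gal4 DBD–human SF-1 LBD, 5xGal4 luciferase reporter; doses: 10 µM only; incubation: 20 h compound exposure at 37 °C after 1 h cell settling; signal: luciferase light emission; evaluation: percent activation versus DMSO; repeats: one test per compound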
D1 PAM confirm – D1 receptor positive allosteric modulators, retest, confirmation, cell-based, HEK293 D1, CRE-luciferase, duplicate | shares compounds with D1 mod | dopamine EC30 potentiation; stronger effect = higher value | luminescence at 10 µM | 88% of 2,200 active | AID 642, 2007;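 active means luminescence in either of two replicates above the same-plate mean plus 3 SD of the low-dose dopamine control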
D1 ag no DA – D1 receptor agonism without dopamine, confirmation, mechanism study for D1 allosteric modulator project, cell-based, HEK293 D1, CRE-luciferase, secondary assay 1 | shares compounds with D1 mod | luminescence, no dopamine; stronger effect = higher value | luminescence at 10 µM | 0.8% of 1,900 active | AID 646, 2007; in the data active means luminescence above about 3900
Isoprot counter – alters isoproterenol CRE-luciferase response in HEK293 cells; HEK293 D1 CRE-luciferase, isoproterenol EC30 counter-screen; 63% of 2,200 active; calls only at 10 µM; AID 647; shares compounds with D1 mod;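 active means luminescence in either replicate above plate mean of wells with a partly effective reference agonist dose plus 3 SD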;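 further: isoproterenol raises cAMP through native beta-adrenoceptor Gs so signal bypasses D1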
An asterisk follows results filed as active; i = inactive; / = not tested or not shown; + = active, no number. Compounds with a hit are over-represented: about 11% of the library has one in this group of screens.

SMILES | Htt clearance | M1 agonist | M1 antag | D1 mod | RORa activator | SF1 activator | D1 PAM confirm | D1 ag no DA | Isoprot counter
Cc1ccc(Oc2ccccc2)c(NC=O)c1 | / | 1.3 | -0.0033 | 4.9* | 8 | 4 | 12104* | 1524 | i
CCSc1nc(-c2ccco2)ccc1C#N | / | -0.089 | 0.36 | 2.7* | -21 | -17 | 6188* | 1560 | i
CC(C)=CCCC(C)NC(=O)NC1CCCCC1 (configuration not stated) | / | 0.58 | 0.62 | 0.17 | 19 | 9 | / | / | /
COc1ccc(N2CCN(Cc3nc(N)nc(N4CCCc5ccccc54)n3)CC2)cc1 | -56 | / | / | 5.7* | -9 | -9 | 13244* | 1624 | +
Cc1c(CCC#N)c(N2CCCCC2)n2c(nc3ccccc32)c1C#N | / | 1.6 | -0.088 | 3 | -10 | 4 | / | / | /
C=CCn1c(NCCO)nc2sc3c(c2c1=O)CCC3 | / | -0.019 | -0.086 | 11* | -4 | 6 | 6332 | 1628 | i
CN(c1cccc(NC(=O)COc2ccc(Cl)cc2Cl)c1)S(C)(=O)=O | -31 | / | / | / | / | / | / | / | /
COc1cccc(C2=CC(c3ccc(OC)c(OC)c3OC)n3nnnc3N2)c1 (configuration not stated) | / | 0.34 | -0.59 | 19* | 17 | -16 | 12516* | / | +
CCC1(CC)Cc2ccccc2-c2nc(CN3CCOCC3)[nH]c(=O)c21 | -8 | 0.43 | -0.1 | 18* | 6 | 1 | 22860* | 1804 | +
CSc1ccccc1NC(=O)C1CCCO1 (configuration not stated) | / | 0.31 | 0.25 | 0.84 | 13 | -4 | / | / | /
c1cncc(-c2nc(-c3ccc4c(c3)OCO4)cs2)c1 | / | 0.039 | -0.4 | 0.16 | 40 | 49 | / | / | /
COC(=O)c1cnn(C(=O)c2cc(OC)ccc2Br)c1N | / | -0.5 | 0.88 | / | -7 | -4 | / | / | /
Cc1cc(C(=O)CSc2nnc(Nc3ccccc3)s2)c(C)n1CC1CCCO1 (configuration not stated) | / | -0.31 | -0.21 | -0.48 | 5 | 10 | / | / | /
CC(C)Nc1nc(NC(C)C)nc(N(C)C#N)n1 | / | 0.86 | -0.11 | 16* | -2 | 16 | 21628* | 1804 | +
Cc1c(C(=O)OC2CCCC2)[nH]c2c1C(=O)CC(c1ccco1)C2 (configuration not stated) | / | -0.55 | -0.92 | 6 | -41 | -44 | / | / | /
CCCC1CCc2c(sc(NC(=O)OCC)c2C#N)C1 (configuration not stated) | 40 | / | / | / | / | / | / | / | /
Cc1ccc(OCc2nc(C#N)c(NCCCn3ccnc3)o2)cc1 | / | -0.066 | -1.5 | -0.12 | 3 | 5 | / | / | /
CCn1c(SCc2nnc(-c3ccccc3)o2)nc2c1c(=O)n(C)c(=O)n2C | / | 2 | 1.5 | -0.39 | 31 | -8 | / | / | /
CCCC1(c2ccccc2)NC(=O)N(CC(=O)c2[nH]c(C)c(C(=O)OCC)c2C)C1=O (configuration not stated) | -43 | 0.35 | 0.75 | 7* | -4 | 20 | 8616* | 1668 | +
CNc1nc(OC)nc(N2CCOCC2)n1 | 31 | -0.05 | 0.24 | 6* | -26 | -13 | 19816* | 1956 | +
COc1ccc(-c2csc(Cc3nnc4n3CCCCC4)n2)cc1OC | -53 | -0.43 | 0.039 | 20* | 4 | 1 | 24836* | 1564 | +
N#CC1=C(N)C(C#N)(C#N)C(c2ccc[nH]2)C2CCCC=C12 (configuration not stated) | -91 | 1.8 | -0.065 | 2.8* | 18 | 2 | 4776 | 1816 | i
CCOC(=O)c1[nH]cnc1C(=O)Nc1cccc(N)n1 | / | -0.63 | -1.4 | / | -1 | -7 | / | / | /
c1cncc(-c2nnc(-c3ccco3)o2)c1 | -27 | 0.055 | -0.49 | 1.5 | 15 | 14 | / | / | /
CCOC(=O)Cc1nnc(NC(=O)c2ccccc2OCC)s1 | / | -2.7 | 0.43 | 2.7* | / | / | 8096* | 1648 | +
SMILES | Htt clearance | M1 agonist | M1 antag | D1 mod | RORa activator | SF1 activator | D1 PAM confirm | D1 ag no DA | Isoprot counter
Cc1ccc2c(COC(=O)c3cnc(C)cn3)cc(=O)oc2c1 | / | 0.13 | 0.95 | 0.5 | -22 | -8 | / | / | /
CCCCCn1c(N(C)Cc2ccccc2)nc2c1c(=O)[nH]c(=O)n2C | -30 | 0.38 | 0.11 | 14* | 24 | -5 | 21892* | 1452 | +
COc1nc(-c2ccccc2)ccc1-c1noc(C)n1 | -26 | 0.13 | -1 | 1.2 | 23 | 45 | / | / | /
CC(C)Cn1c(=O)c(C(=O)Nc2cnccn2)c(O)c2ccccc21 | / | -0.63 | 0.0054 | 3.4* | -32 | -20 | 9760* | 1672 | i
CCCn1c(=O)c2ccccc2n2c(SCCOc3ccccc3)nnc12 | / | 0.6 | 0.58 | 4.7* | -16 | -7 | 10356* | / | i
Cc1ccc2[nH]c3c(c2c1)CN(C(=O)CN1CCN(c2ccccc2F)CC1)CC3 | -28 | 0.15 | -0.036 | 0.54 | 3 | 5 | / | / | /
CCOC(=O)c1c(NC(=O)CSc2n[nH]c(N)n2)sc(CC)c1C | / | -1.5 | -0.21 | 7.9* | 8 | -6 | 14984* | 1740 | +
CCOc1cc(C(=O)CSc2nnc(CNc3ccc(Cl)cc3)o2)ccc1NC(=O)CC | 62 | 0.018 | 0.16 | -1.6 | -54 | -56 | / | / | /
CCCN1C(=O)c2ccccc2NC1c1ccc(OC)cc1OC (configuration not stated) | 36 | 0.72 | 0.021 | 0.12 | -12 | -7 | / | / | /
CC(=O)CCc1c(C)c2cc(C)ccc2[nH]c1=O | / | 0.45 | 0.4 | 0.078 | 8 | -22 | / | / | /
O=C(CSc1nnc(CNc2ccccc2)o1)c1ccc2c(c1)OCCO2 | / | -0.031 | 0.017 | 0.061 | 26 | 30 | / | / | /
Cc1[nH]c(=O)[nH]c(=O)c1S(=O)(=O)N1c2ccc(F)cc2CCC1C (configuration not stated) | -16 | 0.036 | -0.017 | -0.3 | -3 | 12 | / | / | /
COc1ccc(CCNS(=O)(=O)c2cccc(F)c2)cc1OC | 0 | 0.15 | -0.032 | 8.1* | 0 | 9 | 11924* | / | +
CN1CCN(C(=O)c2cc(-c3ccccc3)on2)CC1 | / | 0 | 0.025 | -0.057 | 12 | 20 | / | / | /
CCOc1ccc(C(C)=O)cc1COC(=O)C1=COCCO1 | / | 0.083 | 0.2 | 4.7* | -6 | 6 | 12532* | 1772 | +
Cc1cc(C(F)F)n2ncc(C(=O)NCc3ccccc3C(F)(F)F)c2n1 | / | -0.22 | 0.38 | 5.3* | 10 | -4 | 8576* | / | +
